“Also recorded” adds a separate entry of the source. Like-named read-outs stand apart in the source and are kept apart here. Where no end group is shown, it is not given here. The star is where a group is joined. MTSL = methane thiosulphonate spin label, CC1(C)C=C(CS*)C(C)(C)N1[O]
Legend:
Pyk2-FAT [1] = experiment: Sedimentation equilibrium AUC; format: binding, human; details: AUC-SE; for Kd: two site hetero-association model (A+B+B↔ABB), 1:2 Pyk2-FAT to peptide, 20 mM MES, pH 6.2, 4 °C, Monte Carlo error, 500 iterations, confidence level 0.68
Method in brief: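 Sedimentation equilibrium at 4 °C in 20 mM MES, 50 mM NaCl, pH 6.2. Rotor speeds 18.4, 26.9 and 46k rpm, equilibrium reached at 30, 26 and 18 h. Loading 35–96 μM. Absorbance read at 280 and 230 nm, 0.001 cm radial steps, 20 replicates per point. Global least-squares fit across speeds to the A+B+B↔ABB model.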

Pyk2-FAT [2] = experiment: Co-crystal structure with Pyk2-FAT; format: binding, human; details: PDB 4R32, 3.5 Å, one at H1/H4, one at H2/H3
Pyk2-FAT [3] = experiment: NMR titration / chemical shift perturbation of 15N-labeled Pyk2-FAT; format: binding, human; details: 15N-HSQC/TROSY titration, Pyk2-FAT:ligand 1:0.2 to 1:2, 20 mM MES, pH 6.2, 305K
Method in brief: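 15N-labeled Pyk2-FAT (400–500 μM in 20 mM MES, pH 6.2) titrated at 305 K with chicken LD peptides at protein:peptide ratios of 1:0.2 to 1:2. Peptide stocks were in dialysis buffer, pH readjusted to 6.2. 15N-HSQC spectra recorded at 600/800 MHz. Weighted shift Δav = [(ΔH² + (ΔN/5)²)/2]^1/2. For PRE, MTSL-labeled peptides were added at 1:0.2 and Iox/Ired taken after ascorbate reduction.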

Pyk2-FAT [4] = experiment: Reverse NMR titration: unlabeled Pyk2-FAT added to 15N-labeled paxillin ligand; format: binding, human; details: 1H-15N HSQC/TROSY, ratios up to 1:2, 20 mM MES, pH 6.2
Method in brief: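 Unlabelled Pyk2-FAT was titrated into a 15N-labelled ligand in 20 mM MES pH 6.2, with 15N-1H HSQC spectra at 600/800 MHz and 305 K. Ligands were an expressed chicken paxillin 139–163 peptide or His-tagged chicken paxillin 133–290. […] Ratios were 1:0.2–1:2.0.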

FAK-FAT = details: ref [39] (b5), [39], [40]; cited from earlier work
[5] = tested on: FAT-like domain from G-protein-coupled receptor kinase-interacting protein 1 (GIT1); details: ref [41]; cited from earlier work
Pyk2-FAT [6] = experiment: Steady-state 1H-15N heteronuclear NOE; design: species or system human; details: 600 MHz, 305 K; relative to free Pyk2-FAT, loop regions
Method in brief: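 Steady-state 1H-15N heteronuclear NOE was measured at 600 MHz, 305 K on 15N-labelled Pyk2-FAT, free and bound to LD-motif peptide. Protein was at 400–500 μM in 20 mM MES pH 6.2. NOE values were taken as peak-intensity ratios of 1H-saturated to unsaturated spectra.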

Pyk2-FAT [7] = experiment: H/D exchange NMR of Pyk2-FAT complexes; design: species or system human; details: H/D exchange in D2O, fast 15N-HSQC, up to 10 h
Method in brief: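 15N-labelled Pyk2-FAT complexes (400–500 μM, 20 mM MES pH 6.2) were lyophilized and rehydrated in D2O. FAST 1H-15N HSQC spectra were recorded at intervals up to 10 h at 305 K. HSQC spectra in H2O before and after exchange checked structural integrity.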

Pyk2-FAT [8] = experiment: Isothermal titration calorimetry; format: binding, human
Method in brief: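 Human Pyk2 FAT domain (residues 871–1005) with an N-terminal His6 tag, expressed in E. coli BL21(DE3) and purified by Ni-affinity then gel filtration. The cell held 10 μM protein in 20 mM MES, pH 6.2. The syringe held chicken paxillin LD-motif peptides (100 μM) or the His-tagged paxillin 133–290 fragment (50 μM). Solutions degassed; 2 μl injections, 120 s apart, at 25°C. Ligand-into-buffer heats subtracted. Fits used one-site or two-site sequential models. Run in duplicate.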

Pyk2-FAT [9] = experiment: Paramagnetic relaxation enhancement; format: binding, human; details: PRE, MTSL-labeled peptide, Pyk2-FAT:peptide 1:0.2, 20 mM MES, pH 6.2
Method in brief: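 Single-cysteine peptide variants in 20 mM phosphate pH 7.2 were reacted with fivefold molar excess MTSL for 8 h at room temperature. They were HPLC-repurified, lyophilized and redissolved in 20 mM MES pH 6.2, then added to uniformly 15N-labelled Pyk2-FAT. The reduced reference used fivefold molar excess ascorbic acid for 1 h. Per-residue Iox/Ired peak-intensity ratios were computed, excluding prolines and overlapped peaks.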

| Substance | global free energy difference between first and second sites (ΔGAB and ΔGABB) (Pyk2-FAT [1]; 1:2 stoichiometry, two-site hetero-association model) | Delta G, single site (1:1) (Pyk2-FAT [1]; single site hetero-association model, T = 277.149994K, RT = 0.551kcal/mol) | Delta G, first binding site (1:2) (Pyk2-FAT [1]; two site hetero-association model, first site, T = 277.149994K, RT = 0.551kcal/mol) | Delta G, second binding site (both occupied) (Pyk2-FAT [1]; two site hetero-association model, second site, T = 277.149994K, RT = 0.551kcal/mol) | Kd (Pyk2-FAT [1]; read-out: KAB (first site), 1:2 stoichiometry) | Kd (Pyk2-FAT [1]; read-out: KABB (second site), 1:2 stoichiometry) | peptide molecules bound per Pyk2-FAT in crystal (Pyk2-FAT [2]) | binding sites / site preference on Pyk2-FAT by NMR (Pyk2-FAT [3]) | effect of unlabeled Pyk2-FAT on resonances of 15N-labeled ligand (Pyk2-FAT [4]) | preferred binding site on FAK-FAT (FAK-FAT) | binding site on GIT1 FAT-like domain [5] | steady-state 1H-15N NOE of Pyk2-FAT amides upon ligand binding (Pyk2-FAT [6]) | amide H/D exchange protection of Pyk2-FAT in complex (Pyk2-FAT [7]) | relative binding at H1/H4 and H2/H3 sites of Pyk2-FAT (Pyk2-FAT [8]; discussion statement, H1/H4 versus H2/H3) | affinity preference for H2/H3 site over H1/H4 site of Pyk2-FAT (Pyk2-FAT [8]; from ITC and AUC studies) | H2/H3 residues of Pyk2-FAT affected by spin-labeled peptide (Pyk2-FAT [9]) |
| --- | --- | --- | --- | --- | --- | --- | --- | --- | --- | --- | --- | --- | --- | --- | --- | --- |
| LD2: paxillin derived peptide LD2 (chicken paxillin; residues 139–163), chemically synthesized (GSNLSELDRLLLELNAVQHNPPSGF) | -0.76 kcal/mol | -7.61 kcal/mol | -7.45 kcal/mol | -6.69 kcal/mol | 1.32 ± 0.02 µM | 5.3 ± 0.12 µM | two LD2 peptides bind to one molecule of Pyk2-FAT | H2/H3 is the stronger binding site | most of the LD2 resonances were broadened beyond detection | specifically recognizes the H1/H4 site of FAK-FAT; also recorded: preferentially binds to the helices H1 and H4 interface (H1/H4) site | located exclusively at the H1/H4 surface | significantly increased relative to free Pyk2-FAT | residues from H2/H3 and H1/H4 were protected even after 10 hrs | binds to both H1/H4 and H2/H3 sites of Pyk2-FAT equally well | 5 fold |  |
| LD2MTSL: methane thiosulphonate (MTSL)-derivatized LD2 peptide (GSNLSELDRLLLELNAVC(MTSL)HNPPSGF) |  |  |  |  |  |  |  |  |  |  |  |  |  |  |  | residues from H2/H3 disappeared or showed reduced intensity |

From publication PMC4267758 (Journal of molecular biology, 2014)
